In one assay the target is T1, ATX (Homo sapiens, UniProt Q13822). Kind of assay: ATX activity assay with pNP-TMP substrate. In kind it is biochemical. Particulars: read-out: pNP-TMP Inhibition (%). In short, it runs like this: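 Runs were in triplicate with human FLAG-fusion ATX, purified, at 10 nM, 10 µM test compound and 1 mM pNP-TMP. Buffer was 50 mM Tris pH 8.0 containing 30 µM BSA, 1 mM CaCl2, 1 mM MgCl2, 5 mM KCl and 140 mM NaCl. Absorbance at 405 nm was read every 2 min over 60 min at 37°C. Values were scaled between no-enzyme (0%) and uninhibited enzyme (100%). Interference control used 100 µM para-nitrophenol ± compound.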
Sequence of LPA2 (Q9HBW0 whole entry, species assumed): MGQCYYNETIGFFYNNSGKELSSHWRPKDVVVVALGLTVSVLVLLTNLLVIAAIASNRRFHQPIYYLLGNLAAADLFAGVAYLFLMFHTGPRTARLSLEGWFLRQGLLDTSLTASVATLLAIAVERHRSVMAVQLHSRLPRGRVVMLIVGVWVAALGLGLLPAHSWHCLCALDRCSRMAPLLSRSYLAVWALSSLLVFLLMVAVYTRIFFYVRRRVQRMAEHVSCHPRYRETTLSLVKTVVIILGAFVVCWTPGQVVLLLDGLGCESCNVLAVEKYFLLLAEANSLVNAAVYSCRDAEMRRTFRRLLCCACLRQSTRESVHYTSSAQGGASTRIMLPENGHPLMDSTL
The term inhibition denotes the relative decrease from the control value, in per cent. For the compound `O=C(COc1ccccc1F)N1CCN(c2cccc([N+](=O)[O-])c2)CC1` [Analog 13, 2-(2-fluorophenoxy)-1-(4-(3-nitrophenyl)piperazin-1-yl)ethanone], the inhibition at 10 µM is -14.7 ± 2.9%.

As for `O=C(COc1ccccc1Cl)N1CCN(c2ccc([N+](=O)[O-])cc2)CC1` [Analog 23, 2-(2-chlorophenoxy)-1-(4-(4-nitrophenyl)piperazin-1-yl)ethanone], the inhibition at 10 µM is -11.9 ± 1.3%. Still for that read-out and setting: next, `O=C(COc1ccccc1F)N1CCN(c2ccc([N+](=O)[O-])cc2)CC1` [Analog 24, 2-(2-fluorophenoxy)-1-(4-(4-nitrophenyl)piperazin-1-yl)ethanone]: -22.7 ± 4.2%; `O=C(COc1cccc(F)c1)N1CCN(c2ccc([N+](=O)[O-])cc2)CC1` [Analog 27, 2-(3-fluorophenoxy)-1-(4-(4-nitrophenyl)piperazin-1-yl)ethanone]: -14.1 ± 2.3%; `O=C(COc1ccc(F)cc1)N1CCN(c2ccc([N+](=O)[O-])cc2)CC1` [Analog 30, 2-(4-fluorophenoxy)-1-(4-(4-nitrophenyl)piperazin-1-yl)ethanone]: -12.1 ± 1.2%. Take `O=C(COc1ccc(Cl)cc1Cl)N1CCN(c2ccc([N+](=O)[O-])cc2)CC1` [Analog 32, 2-(2,4-dichlorophenoxy)-1-(4-(4-nitrophenyl)piperazin-1-yl)ethanone]: the inhibition at 10 µM was -14.9 ± 4.7%. As for `O=C(O)c1ccc(N2CCN(C(=O)COc3ccccc3F)CC2)cc1` [Analog 57, 4-(4-(2-(2-fluorophenoxy)acetyl)piperazin-1-yl)benzoic acid], the inhibition at 10 µM was -12 ± 6%. For the compound `O=C(O)c1ccc(N2CCN(C(=O)COc3cccc(F)c3)CC2)cc1` [Analog 60, 4-(4-(2-(3-fluorophenoxy)acetyl)piperazin-1-yl)benzoic acid], the inhibition at 10 µM was -36.5 ± 6.3%. Still for that read-out and setting: with `O=C(O)c1ccc(N2CCN(C(=O)COc3cccc(C(F)(F)F)c3)CC2)cc1` [Analog 61, 4-(4-(2-(3-(trifluoromethyl)phenoxy)acetyl)piperazin-1-yl)benzoic acid] the figure was -11.4 ± 2.6%. The same measure, in the same setting: next, `CC(=O)OC1(C(=O)COC(=O)c2ccco2)CC2CCC3C4C=CC(=O)CC4(C)CCC3C2(C)C1` (stereo not shown) [GRI 519441]: -45.4 ± 2.5%.

The next assay addresses LPA2 (Homo sapiens, UniProt Q9HBW0). The experiment in a line: Calcium mobilization assay, potentiation of LPA effect at LPA2. In kind it is cell-based. Particulars: supplemental figure. In general terms: Calcium flux is commonly read through the fluorescence of an indicator in the cells.
In the case of `O=C(COc1cc(Cl)cc(Cl)c1)N1CCN(c2cccc([N+](=O)[O-])c2)CC1` [Analog 22, 2-(3,5-dichlorophenoxy)-1-(4-(3-nitrophenyl)piperazin-1-yl)ethanone], the “potentiation of LPA effects at LPA2” value was “modest potentiation of LPA effects at LPA2”.

The next assay concerns the target T1, ATX. The experiment in a line: ATX activity assay with FS-3 substrate. It is filed as biochemical. The settings on record: 10 μM compound, 10 nM ATX, 1 μM FS-3. In outline:
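Purified human FLAG-tagged ATX at 10 nM with 10 µM test compound and 1 µM FS-3 in 50 mM Tris pH 8.0, 30 µM BSA, 1 mM CaCl2, 1 mM MgCl2, 5 mM KCl, 140 mM NaCl. Fluorescence (ex 485/em 520 nm) was read every 2 min for 60 min at 37°C, in triplicate. Signal was normalized to no-ATX (0%) and ATX-without-compound (100%). Interference was checked with 100 nM carboxyfluorescein ± compound.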
Turning to `CC(C)(C)CN(Cc1cccc(CN)c1)C(=O)c1ccc(-c2ccc(F)cc2)nc1` [GRI 792685], the “FS-3 Inhibition (%)” value is “false positive”.

The same assay, now with this note: read-out: FS-3 Inhibition (%), 10 μM compound, 10 nM ATX, 1 μM FS-3.
Consider `COc1ccc2c(c1)C(NCc1cc(OC)c(OC)cc1N)CCO2` (stereo not shown) [GRI 93694], for which the inhibition at 10 µM amounted to 48 ± 4.4%. The same measure, in the same setting: next, `CCCCCCCCCCCCCC(=O)NC(CCC(=O)O)C(=O)O` (stereo not shown) [GRI 96880]: 54.1 ± 0.2%. On to `O=C(CCCOc1ccc(Cl)cc1Cl)N1CCN(c2ccc([N+](=O)[O-])cc2)CC1` [GRI 392104], for which the inhibition at 10 µM is 65.5 ± 3.2%. Same read-out and setting: next, `CC(=O)OC1(C(=O)COC(=O)c2ccco2)CC2CCC3C4C=CC(=O)CC4(C)CCC3C2(C)C1` (stereo not shown) [GRI 519441]: 59.7 ± 1.7%.

For the origin of these results see publication PMC5023007 (Bioorganic & medicinal chemistry, 2016).
